Screening data deposited in PubChem BioAssay by several laboratories.
In the library only some 3.9% were active in any assay of this set; here they are far more common.
697 NFkB inh: inhibitors of the PMA/ionomycin-induced NF-kB reporter in 697 B cells; 697 B-cell NF-kB luciferase reporter, 16 h; inhibition, % at 4 µM; actives 0.33% (n = 330,000); AID 435022; in the data active = inhibition above about 35%
UPR CHOP act: activators of apoptotic arm of unfolded protein response (CHOP); activation, % at 10 µM; CHO-CHOP luciferase reporter, UPR activation, luminescence; percent of tunicamycin response over DMSO baseline; actives 0.34% (n = 330,000);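 active = at 10 µM dose, activation of 40% or more, normalized to positive control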;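 also: 100% = tunicamycin at 10 µg/mL and 0% = DMSO alone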
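Assay system: CHO cells with stable CHOP pathway luciferase reporter; Buffer or medium: F12 plus 10% serum; Times: 16-18 h cell attachment, then 6 h compound exposure, 37 °C; Signal: luciferase luminescence; Read-out basis: percent activation relative to tunicamycin control; Control set: tunicamycin high control, DMSO low control.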
Gli-Sufu block: antagonists of Gli-Sufu signaling. actives 0.74% (n = 340,000). inhibition, % at 5 µM. Sufu-KO-LIGHT fibroblasts, Gli luciferase reporter luminescence. AID 588413;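 active = inhibition above about 55%, limit read from the data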;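 also: 0% = DMSO-treated cells and 100% = wells with medium but no cells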
CHOP inh: CHOP inhibition in unfolded protein response | CHO-K1 CHOP-promoter luciferase, tunicamycin-induced, 15-18 h | actives 3.8% (n = 220,000) | AID 2732 | inhibition, % at 10 µM;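 active = compounds that reduced the stress-induced luciferase reporter signal by more than about 70% of percent inhibition, limit read from the data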;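 also: 0% = tunicamycin plus vehicle and 100% = wells without tunicamycin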
XBP1 UPR activ: activators of adaptive arm of unfolded protein response (XBP1); actives 0.33% (n = 330,000); CHO-XBP1 luciferase reporter, IRE1-XBP1 UPR activation, luminescence; percent of tunicamycin response, DMSO as zero; AID 463104; activation, % at 20 µM;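 active = versus positive control, 20 µM dose yields 30% or more activation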;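 also: 100% = tunicamycin at 10 µg/mL and 0% = DMSO only wells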
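Test system: CHO-XBP1 luciferase reporter cells | Buffer or medium: Serum-containing F12 medium, 10% FBS | Schedule: 6 h compound exposure at 37 °C, 5% CO2 | Detection: Steady-Glo luciferase glow luminescence, 10 min after reagent addition | Read-out basis: Activation, % of tunicamycin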
Jurkat NFkB inh: lowers PMA/ionomycin-induced NF-kB signal in Jurkat cells | inhibition, % at 4 µM | PMA/ionomycin-induced NF-kB luciferase reporter, luminescence | actives 0.53% (n = 330,000) | AID 435003; in the data active = inhibition above about 50%
The depositor's hits bear a star; / = no result given.

SMILES | 697 NFkB inh | UPR CHOP act | Gli-Sufu block | CHOP inh | XBP1 UPR activ | Jurkat NFkB inh
N#CC(C#N)=c1ccc2c(c1)N1C3=C(CCCC3)CC3CCCCC31N=2 (centres undefined) | 23.4 | -0.1 | 28.4 | -1.8 | 5.8 | 17.0
CN1c2ccccc2C(C)(C)[C@]12C=Cc1cc(O)ccc1O2 | -94.7 | -1.4 | 49.5 | 95.2* | 1.6 | 26.9
Cn1nc(C(=O)OCC(=O)Nc2ccccc2OC(F)F)c2ccccc2c1=O | -9.4 | -0.6 | -5.7 | / | -3.4 | -3.8
CC(C)(C)c1ccc(NC(=O)CSc2nnc(-c3n[nH]c4ccccc34)o2)cc1 | -31.7 | 3.2 | -49.0 | 93.5* | 1.3 | -51.1
S=C(NNc1ccc2ccccc2c1)NC1CCCCC1 | -64.1 | 4.9 | 4.0 | 80.8* | -0.9 | -24.7
CCc1ccc(OCCCC(=O)NCc2ccccc2)cc1 | 18.6 | -0.7 | -1.2 | 3.0 | -2.8 | 5.4
CCOc1cc(/C=C2/C(=N)N3OC(C)=CC3=NC2=O)ccc1OCCOc1ccccc1 | 16.5 | -2.7 | 1.9 | 91.7* | 3.9 | -1.4
CSc1ccc(C2c3[nH]c4ccccc4c3CCN2C(=O)c2cc(C)n(C)n2)cc1 (centres undefined) | -79.9 | 3.1 | / | 19.1 | 14.4 | -72.8
CC(C)(Cc1cc(CC(C)(C)C(=O)O)cc(C(C)(C)C)c1)C(=O)O | -12.3 | -0.9 | -0.9 | / | 3.2 | 11.1
CCc1c(C)nc2cc(-c3cc(OC)cc(OC)c3)nn2c1N1CCCC1 | -15.3 | 0.2 | 12.5 | 91.5* | 6.9 | -2.6
CN(C(=O)c1ccc(NC(=O)Cc2ccc([N+](=O)[O-])cc2)cc1)C1CCCC1 | 0.3 | 0.9 | -0.1 | / | 0.2 | 6.6
CC(=O)OCC(=O)N1N=C(c2ccc3ccccc3c2)CC1c1ccccc1 (centres undefined) | -39.0 | 12.6 | -27.9 | -1.8 | 7.3 | -54.3
COC1=CC(=O)C[C@@H](C)[C@]12Oc1c(Cl)c(OC)cc(OC)c1C2=O | 5.6 | 0.2 | 3.9 | / | -4.6 | 14.5
O=C(c1cnn2c(C(F)(F)F)cc(-c3cccs3)nc12)N1CCN(Cc2ccccc2)CC1 | 2.8 | 0.0 | 1.5 | 70.2* | 8.5 | 4.4
Clc1ccc(-c2nc3ccccc3n2OCc2ccccc2)cc1 | 22.6 | -0.3 | 6.6 | 80.5* | 1.1 | 6.5
CC1CCCN(C(=O)COC(=O)CNC(=O)c2sc3ccccc3c2Cl)C1 (centres undefined) | 4.6 | -1.8 | 6.5 | / | -1.4 | 19.3
Cc1ccccc1Cn1cc(NC(=O)c2noc3c2CC(C(C)(C)C)CC3)cn1 (centres undefined) | -23.9 | 0.7 | 4.2 | 85.6* | 2.1 | -19.1
CCCN(CCC)c1nc(NC2CCN(C(=O)OCC)CC2)nc(OC)n1 | -43.8 | 2.2 | 9.3 | 71.7* | -4.7 | 3.1
COc1ccc(NC2=CC(c3ccc(F)cc3)N(c3ccc(OC)cc3)C2=O)cc1 (centres undefined) | -48.5 | 3.8 | 4.1 | 82.2* | 0.5 | -4.8
CC(C)c1ccc(-n2c(-c3ccccc3)c[n+]3c2CCc2ccccc2-3)cc1 | / | / | 85.3* | 65.0 | / | /
COc1ccc(CCNc2ccc(C(CC(N)=O)NC(=O)c3ccccc3)cc2[N+](=O)[O-])cc1 (centres undefined) | -1.3 | -2.7 | 46.6 | 20.1 | -0.7 | 24.6
Cc1ccc(-n2nc3c(=O)n(CCCC(=O)NCc4cccc(F)c4)nc(C)c3c2C)cc1 | 16.9 | 2.1 | 15.9 | / | -2.4 | 38.5
c1ccc(-c2nnc(NC3=NCCC3)o2)cc1 | -72.5 | -2.2 | -47.2 | 6.5 | -5.0 | -76.2
CCOc1ccc2oc(C(=O)OCC(=O)NC3CCCC3)c(C)c2c1 | 9.5 | 2.0 | -2.5 | / | -0.5 | -20.2
O=C(Nc1ccc(F)cc1)Nc1nnc(COc2ccccc2F)s1 | -6.3 | 4.3 | 3.3 | 26.6 | -2.9 | -6.4
SMILES | 697 NFkB inh | UPR CHOP act | Gli-Sufu block | CHOP inh | XBP1 UPR activ | Jurkat NFkB inh
O=S(=O)(c1ccc(F)cc1)N(CCO)CC(O)Cn1c2ccccc2c2ccccc21 (centres undefined) | -23.8 | -0.2 | 5.2 | 72.6* | 4.8 | -2.6
Cc1cc(C)nc(N2CCC(C(=O)NC3CCCc4ccccc43)CC2)n1 (centres undefined) | 7.7 | 0.2 | 7.5 | 73.4* | -1.7 | -0.3
Cc1cccc(OCC(=O)N2CCc3ccccc3C2)c1 | -16.0 | 1.1 | 13.3 | / | 1.2 | -16.7
O=C(Nc1cccc(-c2nc3ccccc3o2)c1)c1ccc(N2C(=O)C3C4C=CC(C4)C3C2=O)cc1 (centres undefined) | 5.6 | -3.6 | -3.2 | 71.1* | 1.6 | -6.7
COC(=O)c1oc2ccc(Br)cc2c1NC(=O)CCCN1C(=O)c2ccccc2C1=O | 2.3 | 0.5 | -5.0 | 94.7* | -2.4 | 13.4
CCOC(=O)C1(Cc2ccc(OC)cc2)CCN(C(=O)CCn2cccn2)CC1 | -13.7 | 1.6 | 1.7 | 11.9 | -0.1 | -5.9
COc1ccc(Cl)cc1NC(=O)CN(C)C(=O)CN1C(=O)NC(C)(c2ccc3ccccc3c2)C1=O (centres undefined) | / | / | -0.4 | / | / | /
O=c1c2ccccc2nc(COc2ccccc2)n1/N=C/c1cn[nH]c1-c1ccccc1 | 15.1 | 2.8 | -0.1 | 85.1* | -1.4 | 9.6
Cc1ccc(-n2nc3c(=O)n(CC(=O)NCCc4cccs4)nc(C)c3c2C)cc1 | 8.3 | 2.1 | -4.9 | / | 3.5 | 14.7
N#CC1=C(N)c2ccccc2CC12CCCCC2 | -16.6 | -0.9 | -3.4 | 78.0* | -1.9 | -4.3
COc1ccc(-c2cc(C(=O)Nc3c(C)nn(Cc4ccccc4)c3C)no2)cc1 | -11.9 | -0.7 | 8.5 | 75.7* | 1.4 | 2.1
CCCn1cc(CN2CCC(n3nccc3NC(=O)C(OC)c3ccccc3)CC2)c(C)n1 (centres undefined) | 4.8 | -0.6 | 4.8 | / | -1.6 | -9.2
Cc1ccc2cc3c(NC(=O)c4ccco4)nn(CC(C)C)c3nc2c1 | -16.9 | -1.9 | 4.5 | 70.2* | 1.6 | -8.3
COc1ccc(-n2nc(C(=O)Nc3ccc(OC)c(OC)c3)c3c4ccccc4n(C)c3c2=O)cc1 | 15.7 | 2.1 | 12.1 | 71.5* | 1.3 | -20.4
O=C(Nc1nc(-c2cccc3ccccc23)cs1)c1ccc2c(c1)S(=O)(=O)c1ccccc1C2=O | -16.7 | 33.8 | -8.1 | 85.4* | 25.4 | -5.5
O=[N+]([O-])c1nn(-c2ccc3c(c2)OCCO3)n(O)c1=NCCC1=CCCCC1 | -91.8 | 2.0 | -54.5 | 85.6* | 1.0 | -60.5
NC(=O)CC(NC(=O)Cc1cccc2ccccc12)c1ccc(NCc2ccccn2)c([N+](=O)[O-])c1 (centres undefined) | 9.1 | 5.0 | 20.4 | 17.9 | -0.4 | -10.9
Cc1cccc(C(=O)O)c1NC(=O)Cc1cccc2ccccc12 | 8.5 | -0.1 | 4.9 | / | -1.0 | -4.1
COCCCN=C1NN=C(c2cc(C)n(Cc3ccco3)c2C)CS1 | -129.7 | -4.5 | -28.0 | 11.1 | -2.7 | 13.4
